These results are taken from ChEMBL document CHEMBL1811844, “Design, synthesis, and biological evaluation of triazolo-pyrimidine derivatives as novel inhibitors of hepatitis B virus surface antigen (HBsAg) secretion” (J Med Chem, 2011).

Bounds are passed on as bounds.

In one data set the test system is Rattus norvegicus. The data set can be described thus: Total body clearance in fasted Sprague-Dawley rat at 5 mg/kg, iv by LC/MS/MS analysis. In kind it is ADME, organism-based. The conditions noted are these: in vivo. On the set-up: dose 5 mg/kg, route intravenous. In outline:
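Male Sprague-Dawley rats, 3 per treatment, carried jugular cannulae and were fasted 12 h with water. Compound was formulated at 2 mg/mL in 1:1 NMP:Solutol HS15 diluted with saline. Dosing was 5 mg/kg iv or 25 mg/kg oral gavage. Blood was drawn predose and at 5, 15, 30 min, 1, 3 and 6 h. Plasma was quantified by LC-MS/MS against an 8-point standard curve.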

Data set [1] can be described thus: Cytotoxicity against human HepG2(2.2.15) cells by MTT assay. Format: cell-based. In general terms: Tetrazolium dyes change colour on reduction, which living cells bring about.
For another data set, the system named is Mus musculus. The data set can be described thus: Toxicity in HBV infected transgenic 1.3.32 mouse assessed as change in serum phosphorus level at 7.9 to 25 mg/kg, po qd for 14 days. Format: organism-based. Also noted: dose 7.9-25 mg/kg, route oral. The conditions noted are these: in vivo, 336 h. In outline:
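HBV-transgenic mice (strain 1.3.32), 10 per group, randomised; oral gavage once daily for 14 days at 25 or 7.9 mg/kg in NMP:Solutol HS15/saline vehicle; vehicle-only group. Weighed before the first dose and after 3 days; observed one hour after each dose. Tail-vein blood taken before dosing, at day 7 and at day 14 necropsy, each 3 h post-dose, for serum chemistry.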

Consider `Fc1cccc(Cl)c1C1CC(c2ccc(Cl)cc2)Nc2ncnn21` (racemic), for which the CL in the data set with Rattus norvegicus was 12 mL/min/kg. This compound returned a CC50 in data set [1] greater than 50 µM. Also, in the data set with Mus musculus, the Activity entry is recorded as “Non-toxic”.

For orientation: CC50 means the concentration that lowers cell viability or growth by half. Lower therefore signals harm at low concentration.
